Source: ChEMBL document CHEMBL5653631, “A Potent and Selective ULK1 Inhibitor Suppresses Autophagy and Sensitizes Cancer Cells to Nutrient Stress” (iScience, 2018)
One block for each compound: values may come before it.

Experiments:
[1] = target: Protein kinase C iota type (Homo sapiens) (UniProt P41743); experiment: Inhibition of human recombinant PKCi at 500 nM in presence of ATP by radiometric assay relative to control
[2] = target: T1, Aurora kinase A (Homo sapiens) (UniProt O14965); experiment: Inhibition of human recombinant AurA at 500 nM in presence of ATP by radiometric assay relative to control
T1 sequence (whole entry): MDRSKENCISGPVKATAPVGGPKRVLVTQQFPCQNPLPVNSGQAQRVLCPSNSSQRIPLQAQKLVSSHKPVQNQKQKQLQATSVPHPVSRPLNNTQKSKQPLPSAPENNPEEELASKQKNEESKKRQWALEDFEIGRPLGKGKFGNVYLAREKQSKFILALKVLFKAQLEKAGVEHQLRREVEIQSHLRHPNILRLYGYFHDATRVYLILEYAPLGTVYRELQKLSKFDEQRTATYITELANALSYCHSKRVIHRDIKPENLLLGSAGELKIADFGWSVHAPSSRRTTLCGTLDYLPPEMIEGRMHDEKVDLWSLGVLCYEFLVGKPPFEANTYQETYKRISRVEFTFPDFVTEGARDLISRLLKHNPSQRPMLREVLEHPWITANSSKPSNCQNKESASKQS
Method in brief: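 Panel of 327 recombinant human kinases, each assayed in vitro by radiometric activity assay in duplicate at a single inhibitor concentration per compound, chosen with reference to its ULK1 inhibition. Activity remaining was expressed as percent of vehicle control, and percent inhibition was calculated as 100 minus percent activity remaining.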

[3] = target: Casein kinase I isoform gamma-3 (Homo sapiens) (UniProt Q9Y6M4); experiment: Inhibition of human recombinant CK1g3 at 500 nM related to control ULK1
Sequence of Casein kinase I isoform gamma-3 (Homo sapiens) (Q9Y6M4 whole entry, looked up, canonical isoform): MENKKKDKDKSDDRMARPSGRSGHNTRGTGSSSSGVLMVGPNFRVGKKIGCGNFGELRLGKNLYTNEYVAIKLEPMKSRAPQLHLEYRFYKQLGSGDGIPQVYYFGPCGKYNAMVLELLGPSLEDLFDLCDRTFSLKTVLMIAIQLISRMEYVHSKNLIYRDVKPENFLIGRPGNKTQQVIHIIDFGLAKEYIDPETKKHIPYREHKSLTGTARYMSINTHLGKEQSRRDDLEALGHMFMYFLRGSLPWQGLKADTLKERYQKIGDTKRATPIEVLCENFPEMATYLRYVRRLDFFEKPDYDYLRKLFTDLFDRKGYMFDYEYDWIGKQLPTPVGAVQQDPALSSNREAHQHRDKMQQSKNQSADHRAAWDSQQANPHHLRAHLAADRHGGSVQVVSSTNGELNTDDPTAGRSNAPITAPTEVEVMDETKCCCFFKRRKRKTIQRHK

[4] = target: T2, Serine/threonine-protein kinase Nek11 (Homo sapiens) (UniProt Q8NG66); experiment: Inhibition of human recombinant NEK11 at 15 nM in presence of ATP by radiometric assay relative to control
T2 sequence (whole entry): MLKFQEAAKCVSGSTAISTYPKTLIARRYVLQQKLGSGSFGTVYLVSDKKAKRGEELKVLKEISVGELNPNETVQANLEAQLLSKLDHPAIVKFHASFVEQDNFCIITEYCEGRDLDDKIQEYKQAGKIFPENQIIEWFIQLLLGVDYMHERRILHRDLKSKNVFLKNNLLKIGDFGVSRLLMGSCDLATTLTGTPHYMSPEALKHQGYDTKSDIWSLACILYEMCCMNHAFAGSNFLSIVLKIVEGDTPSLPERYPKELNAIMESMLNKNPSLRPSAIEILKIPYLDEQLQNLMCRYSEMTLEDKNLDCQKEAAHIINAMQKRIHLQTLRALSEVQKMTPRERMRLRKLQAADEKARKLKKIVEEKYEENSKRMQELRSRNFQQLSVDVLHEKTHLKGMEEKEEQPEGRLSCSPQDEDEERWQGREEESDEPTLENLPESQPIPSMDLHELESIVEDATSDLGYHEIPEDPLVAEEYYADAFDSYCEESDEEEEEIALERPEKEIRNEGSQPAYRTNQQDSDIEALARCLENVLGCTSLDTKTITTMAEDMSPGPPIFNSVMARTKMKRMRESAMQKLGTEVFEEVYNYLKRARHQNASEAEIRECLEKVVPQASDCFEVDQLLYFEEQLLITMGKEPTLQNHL

[5] = target: Wee1-like protein kinase 2 (Homo sapiens) (UniProt P0C1S8); experiment: Inhibition of human recombinant Wee1B at 15 nM related to control ULK1
Sequence of Wee1-like protein kinase 2 (Homo sapiens) (P0C1S8 whole entry, looked up): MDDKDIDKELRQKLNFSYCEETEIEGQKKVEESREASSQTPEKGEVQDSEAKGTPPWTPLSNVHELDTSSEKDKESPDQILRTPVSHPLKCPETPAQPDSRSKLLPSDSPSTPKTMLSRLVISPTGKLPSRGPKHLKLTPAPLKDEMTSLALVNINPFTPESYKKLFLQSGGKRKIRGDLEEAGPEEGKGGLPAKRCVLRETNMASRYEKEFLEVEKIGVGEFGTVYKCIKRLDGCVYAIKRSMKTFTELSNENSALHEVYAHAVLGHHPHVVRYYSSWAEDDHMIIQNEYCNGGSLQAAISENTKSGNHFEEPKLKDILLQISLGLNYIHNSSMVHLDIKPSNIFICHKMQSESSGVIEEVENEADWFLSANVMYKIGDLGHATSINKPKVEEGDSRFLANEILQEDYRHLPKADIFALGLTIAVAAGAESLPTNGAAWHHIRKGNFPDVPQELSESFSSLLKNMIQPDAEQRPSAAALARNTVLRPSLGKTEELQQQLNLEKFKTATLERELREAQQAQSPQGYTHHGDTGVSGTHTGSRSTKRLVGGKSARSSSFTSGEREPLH

[6] = target: Mast/stem cell growth factor receptor Kit (Homo sapiens) (UniProt P10721); experiment: Inhibition of human recombinant KIT at 15 nM in presence of ATP by radiometric assay relative to control
Sequence of Mast/stem cell growth factor receptor Kit (Homo sapiens) (P10721 whole entry): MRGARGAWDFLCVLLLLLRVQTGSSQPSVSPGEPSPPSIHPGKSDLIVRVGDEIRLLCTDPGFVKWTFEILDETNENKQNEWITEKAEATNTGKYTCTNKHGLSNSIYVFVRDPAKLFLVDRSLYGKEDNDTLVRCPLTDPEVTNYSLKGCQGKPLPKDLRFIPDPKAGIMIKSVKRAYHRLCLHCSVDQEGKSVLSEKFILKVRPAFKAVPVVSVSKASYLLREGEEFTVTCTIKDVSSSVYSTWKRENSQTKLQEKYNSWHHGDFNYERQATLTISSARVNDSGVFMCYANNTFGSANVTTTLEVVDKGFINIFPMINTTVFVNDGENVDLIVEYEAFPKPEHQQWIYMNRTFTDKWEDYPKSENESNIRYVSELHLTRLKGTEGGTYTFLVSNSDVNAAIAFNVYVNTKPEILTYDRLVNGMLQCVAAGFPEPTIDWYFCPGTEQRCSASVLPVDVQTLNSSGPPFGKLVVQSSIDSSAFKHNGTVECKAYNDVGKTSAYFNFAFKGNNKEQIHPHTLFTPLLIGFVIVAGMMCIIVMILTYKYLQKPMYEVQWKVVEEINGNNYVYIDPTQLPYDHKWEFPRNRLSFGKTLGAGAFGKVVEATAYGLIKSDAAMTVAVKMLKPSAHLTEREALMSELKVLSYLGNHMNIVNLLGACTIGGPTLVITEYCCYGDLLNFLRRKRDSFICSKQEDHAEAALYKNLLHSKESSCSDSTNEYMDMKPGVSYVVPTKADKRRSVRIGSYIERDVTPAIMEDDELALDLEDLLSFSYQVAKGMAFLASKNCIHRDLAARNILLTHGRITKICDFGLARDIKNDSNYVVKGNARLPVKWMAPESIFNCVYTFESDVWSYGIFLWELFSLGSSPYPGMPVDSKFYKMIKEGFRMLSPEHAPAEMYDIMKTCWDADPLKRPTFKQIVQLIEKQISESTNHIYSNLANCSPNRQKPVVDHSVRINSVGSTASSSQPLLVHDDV

[7] = target: Serine/threonine-protein kinase PAK 3 (Homo sapiens) (UniProt O75914); experiment: Inhibition of human recombinant PAK3 at 15 nM in presence of ATP by radiometric assay relative to control
Sequence of Serine/threonine-protein kinase PAK 3 (Homo sapiens) (O75914 whole entry, looked up): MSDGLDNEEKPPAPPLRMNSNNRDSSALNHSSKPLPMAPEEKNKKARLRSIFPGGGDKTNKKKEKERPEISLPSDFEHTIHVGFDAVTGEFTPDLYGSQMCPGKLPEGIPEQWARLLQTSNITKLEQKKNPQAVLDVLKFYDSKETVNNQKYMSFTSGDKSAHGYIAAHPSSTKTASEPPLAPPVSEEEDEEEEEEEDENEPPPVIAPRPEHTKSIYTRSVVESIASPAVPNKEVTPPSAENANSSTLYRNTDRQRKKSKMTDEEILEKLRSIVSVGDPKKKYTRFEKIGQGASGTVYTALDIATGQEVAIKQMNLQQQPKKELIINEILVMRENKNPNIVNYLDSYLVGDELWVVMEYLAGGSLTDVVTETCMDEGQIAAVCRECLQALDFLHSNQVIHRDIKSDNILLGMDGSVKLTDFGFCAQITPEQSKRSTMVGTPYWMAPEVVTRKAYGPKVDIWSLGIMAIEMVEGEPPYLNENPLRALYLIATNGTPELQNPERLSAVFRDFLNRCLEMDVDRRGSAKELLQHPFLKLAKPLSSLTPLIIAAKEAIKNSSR

[8] = target: Ribosomal protein S6 kinase alpha-1 (Homo sapiens) (UniProt Q15418); experiment: Inhibition of human recombinant RSK1 at 15 nM in presence of ATP by radiometric assay relative to control
Sequence of Ribosomal protein S6 kinase alpha-1 (Homo sapiens) (Q15418 whole entry): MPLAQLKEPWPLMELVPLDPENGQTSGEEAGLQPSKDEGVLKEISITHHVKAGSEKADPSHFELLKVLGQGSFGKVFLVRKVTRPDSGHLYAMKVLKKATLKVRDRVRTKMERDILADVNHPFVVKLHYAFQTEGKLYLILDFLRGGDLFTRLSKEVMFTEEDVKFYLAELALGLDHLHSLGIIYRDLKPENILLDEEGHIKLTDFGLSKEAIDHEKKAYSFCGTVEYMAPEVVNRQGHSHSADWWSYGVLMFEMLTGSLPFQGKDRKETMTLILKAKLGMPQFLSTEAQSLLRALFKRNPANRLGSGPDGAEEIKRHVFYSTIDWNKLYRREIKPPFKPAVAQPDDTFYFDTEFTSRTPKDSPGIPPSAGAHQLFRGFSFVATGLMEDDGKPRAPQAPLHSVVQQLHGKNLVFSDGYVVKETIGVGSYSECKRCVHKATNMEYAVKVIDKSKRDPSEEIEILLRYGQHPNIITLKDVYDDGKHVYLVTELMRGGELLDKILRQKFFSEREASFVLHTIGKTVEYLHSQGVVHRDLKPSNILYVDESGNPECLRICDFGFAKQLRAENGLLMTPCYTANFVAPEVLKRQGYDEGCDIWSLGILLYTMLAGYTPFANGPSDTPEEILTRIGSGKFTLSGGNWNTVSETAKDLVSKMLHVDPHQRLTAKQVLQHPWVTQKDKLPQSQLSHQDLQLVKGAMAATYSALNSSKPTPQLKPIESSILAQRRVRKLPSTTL

[9] = target: T3, Mitogen-activated protein kinase 12 (Homo sapiens) (UniProt P53778); experiment: Inhibition of human recombinant p38gamma at 15 nM in presence of ATP by radiometric assay relative to control
T3 sequence (whole entry): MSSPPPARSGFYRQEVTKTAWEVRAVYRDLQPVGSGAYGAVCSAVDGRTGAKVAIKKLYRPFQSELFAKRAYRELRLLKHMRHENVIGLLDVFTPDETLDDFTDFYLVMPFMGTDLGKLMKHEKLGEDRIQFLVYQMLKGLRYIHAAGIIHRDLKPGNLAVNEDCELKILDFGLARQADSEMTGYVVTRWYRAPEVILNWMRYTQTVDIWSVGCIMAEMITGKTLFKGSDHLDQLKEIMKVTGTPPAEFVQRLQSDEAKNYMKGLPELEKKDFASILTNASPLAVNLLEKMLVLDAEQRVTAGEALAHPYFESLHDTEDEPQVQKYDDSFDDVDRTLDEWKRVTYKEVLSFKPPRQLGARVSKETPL

Homo sapiens = species: Homo sapiens; experiment: Inhibition of human recombinant ABL at 15 nM related to control ULK1
[10] = target: T2, Serine/threonine-protein kinase Nek11 (Homo sapiens); experiment: Inhibition of human recombinant NEK11 at 15 nM related to control ULK1
[11] = target: T4, Phosphorylase b kinase gamma catalytic chain, liver/testis isoform (Homo sapiens) (UniProt P15735); experiment: Inhibition of human recombinant PHKg2 at 15 nM in presence of ATP by radiometric assay relative to control
T4 sequence (whole entry): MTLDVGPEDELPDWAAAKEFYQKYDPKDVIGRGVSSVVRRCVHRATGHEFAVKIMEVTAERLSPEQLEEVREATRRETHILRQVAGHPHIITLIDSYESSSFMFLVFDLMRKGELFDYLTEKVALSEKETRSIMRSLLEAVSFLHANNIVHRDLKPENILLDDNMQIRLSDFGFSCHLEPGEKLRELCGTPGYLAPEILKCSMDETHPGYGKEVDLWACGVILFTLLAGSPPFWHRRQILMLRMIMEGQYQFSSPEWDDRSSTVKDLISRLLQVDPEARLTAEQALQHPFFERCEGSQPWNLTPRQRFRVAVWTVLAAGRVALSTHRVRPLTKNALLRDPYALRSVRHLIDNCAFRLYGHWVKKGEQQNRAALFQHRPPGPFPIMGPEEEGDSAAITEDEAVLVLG

[12] = target: Protein kinase C alpha type (Homo sapiens) (UniProt P17252); experiment: Inhibition of human recombinant PKCa at 40 nM related to control ULK1
[13] = target: Dual specificity protein kinase CLK3 (Homo sapiens) (UniProt P49761); experiment: Inhibition of human recombinant CLK3 at 40 nM in presence of ATP by radiometric assay relative to control
Sequence of Dual specificity protein kinase CLK3 (Homo sapiens) (P49761 whole entry, looked up): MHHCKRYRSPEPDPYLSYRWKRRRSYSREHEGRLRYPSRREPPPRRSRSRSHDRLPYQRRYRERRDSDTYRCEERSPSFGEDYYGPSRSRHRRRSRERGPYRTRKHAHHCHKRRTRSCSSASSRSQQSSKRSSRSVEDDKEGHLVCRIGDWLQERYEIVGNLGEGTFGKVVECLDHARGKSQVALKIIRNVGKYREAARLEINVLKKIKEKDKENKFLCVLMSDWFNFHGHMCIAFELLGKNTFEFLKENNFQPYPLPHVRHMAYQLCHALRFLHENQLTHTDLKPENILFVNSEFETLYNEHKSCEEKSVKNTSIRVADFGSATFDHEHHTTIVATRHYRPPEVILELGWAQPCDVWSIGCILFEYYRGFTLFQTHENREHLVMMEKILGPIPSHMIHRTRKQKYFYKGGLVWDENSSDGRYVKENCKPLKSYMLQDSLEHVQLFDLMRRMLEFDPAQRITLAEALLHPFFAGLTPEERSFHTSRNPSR

[14] = target: Myosin light chain kinase 2, skeletal/cardiac muscle (Homo sapiens) (UniProt Q9H1R3); experiment: Inhibition of human recombinant skMLCK at 40 nM in presence of ATP by radiometric assay relative to control
Sequence of Myosin light chain kinase 2, skeletal/cardiac muscle (Homo sapiens) (Q9H1R3 whole entry): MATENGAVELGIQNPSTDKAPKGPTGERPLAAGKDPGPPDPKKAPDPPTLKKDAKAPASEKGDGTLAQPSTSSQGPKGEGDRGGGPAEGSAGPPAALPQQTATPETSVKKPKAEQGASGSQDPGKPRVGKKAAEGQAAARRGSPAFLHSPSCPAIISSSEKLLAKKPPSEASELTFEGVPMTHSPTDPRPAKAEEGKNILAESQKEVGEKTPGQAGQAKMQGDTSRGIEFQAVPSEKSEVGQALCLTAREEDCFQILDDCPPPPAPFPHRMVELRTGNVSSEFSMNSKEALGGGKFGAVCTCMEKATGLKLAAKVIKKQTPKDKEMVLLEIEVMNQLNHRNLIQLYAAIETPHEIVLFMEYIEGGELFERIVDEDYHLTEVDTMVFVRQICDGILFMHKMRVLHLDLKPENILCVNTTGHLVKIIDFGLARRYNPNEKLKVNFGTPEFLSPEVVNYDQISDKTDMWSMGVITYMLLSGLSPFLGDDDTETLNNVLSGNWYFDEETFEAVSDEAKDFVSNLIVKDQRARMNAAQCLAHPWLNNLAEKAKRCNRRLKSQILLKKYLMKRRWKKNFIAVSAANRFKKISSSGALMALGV

inhibition [1]: 0% | inhibition [2]: 80% | fold change (FC) [3]: 0
Compound: CNC(=O)c1ccccc1Oc1nc(Nc2cc(OC)c(OC)c(OC)c2)ncc1Br

inhibition [4]: 0% | fold change (FC) [5]: 0.13 | inhibition [6]: 0% | inhibition [7]: 4% | inhibition [8]: 23% | inhibition [9]: 5% | fold change (FC) (Homo sapiens): 0.93 | fold change (FC) [10]: 0 | inhibition [11]: 9%
Compound: CC(C)[C@H](NC(=O)c1cc(-c2cnn3cc(-c4ccc(OCCN5CCCCC5)cc4)cnc23)cs1)C(F)(F)F

fold change (FC) [12]: 0 | inhibition [13]: 0% | inhibition [14]: 0%
Compound: O=C(N[C@@H](C1CC1)C(F)(F)F)c1cc(-c2cnn3cc(-c4ccc(F)cc4)cnc23)cs1
